In publication PMC7199890 (European journal of medicinal chemistry, 2019):
Structures can show the parent of a compound that is named as a salt.

Legend:
[1] = target: hA2AAR (Homo sapiens, UniProt P29274); assay: Radioligand binding; conditions: selectivity ratio of Ki values
[2] = target: T1, hA3AR (Homo sapiens, UniProt P0DMS8); assay: Radioligand binding; conditions: selectivity ratio of Ki values
T1 sequence (P0DMS8 1-318): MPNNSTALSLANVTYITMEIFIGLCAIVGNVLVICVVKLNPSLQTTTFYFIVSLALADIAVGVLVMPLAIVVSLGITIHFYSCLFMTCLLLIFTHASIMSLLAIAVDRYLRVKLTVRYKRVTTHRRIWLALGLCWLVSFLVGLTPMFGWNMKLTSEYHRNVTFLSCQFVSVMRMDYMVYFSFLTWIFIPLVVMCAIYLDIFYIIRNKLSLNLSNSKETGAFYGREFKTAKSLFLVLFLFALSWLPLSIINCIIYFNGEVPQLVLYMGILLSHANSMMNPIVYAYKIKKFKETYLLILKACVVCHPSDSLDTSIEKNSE
Outline: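 Displacement of [125I]AB-MECA binding on membranes from CHO cells expressing recombinant hA3AR. […] ADA (3 units/mL) was present during membrane preparation, a 30 min 30 °C preincubation and radioligand incubation. DMSO was ≤2% final. At least six competitor concentrations spanning 3 log units were used. Incubations ended by GF/B filtration and three rinses.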

Chain of hA2AAR (P29274 whole entry): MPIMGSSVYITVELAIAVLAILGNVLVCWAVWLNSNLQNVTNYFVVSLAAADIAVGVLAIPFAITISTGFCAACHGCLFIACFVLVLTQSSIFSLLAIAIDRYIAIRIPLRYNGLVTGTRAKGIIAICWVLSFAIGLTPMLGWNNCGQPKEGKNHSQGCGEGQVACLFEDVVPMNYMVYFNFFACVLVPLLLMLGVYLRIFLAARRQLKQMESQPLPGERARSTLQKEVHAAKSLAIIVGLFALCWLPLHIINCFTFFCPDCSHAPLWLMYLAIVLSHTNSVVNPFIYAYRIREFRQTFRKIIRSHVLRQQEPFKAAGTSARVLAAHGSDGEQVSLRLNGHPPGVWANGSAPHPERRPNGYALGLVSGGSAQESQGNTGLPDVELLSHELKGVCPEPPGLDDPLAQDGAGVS

| Compound | hA1/hA2A [1] | hA1/hA3 [2] | hA2A/hA3 [2] |
| --- | --- | --- | --- |
| Cn1cc2c(nc(NC(=O)Nc3ccc(CC(=O)O)cc3)n3nc(-c4ccco4)nc23)n1 [Compound 3, 2-(4-(3-(2-(furan-2-yl)-8-methyl-8H-pyrazolo [4,3-e] [1,2,4]triazolo[1,5-c]pyrimidin-5-yl)ureido)phenyl)acetic acid] | >10 | – | – |
| Cn1cc2c(nc(NC(=O)Nc3ccc(CC(=O)NCCCCCNC(=O)OC(C)(C)C)cc3)n3nc(-c4ccco4)nc23)n1 [Compound 6, tert-Butyl (5-(2-(4-(3-(2-(furan-2-yl)-8-methyl-8H-pyrazolo [4,3-e][1,2,4]triazolo[1,5-c]pyrimidin-5-yl)ureido)phenyl)acetamido)pentyl)carbamate] | >26.5 | >2237 | 84.1 |
| Cn1cc2c(nc(NC(=O)Nc3ccc(CC(=O)NCCOCCOCCNC(=O)OC(C)(C)C)cc3)n3nc(-c4ccco4)nc23)n1 [Compound 7, tert-Butyl (2-(2-(2-(2-(4-(3-(2-(furan-2-yl)-8-methyl-8H-pyrazolo[4,3-e][1,2,4]triazolo[1,5-c]pyrimidin-5-yl)ureido)phenyl)acetamido)ethoxy)ethoxy)ethyl)carbamate] | >22 | >133.6 | 6.1 |
| Cn1cc2c(nc(NC(=O)Nc3ccc(CC(=O)NCCCOCCOCCOCCCNC(=O)OC(C)(C)C)cc3)n3nc(-c4ccco4)nc23)n1 [Compound 8, tert-Butyl (1-(4-(3-(2-(furan-2-yl)-8-methyl-8H-pyrazolo [4,3-e][1,2,4]triazolo[1,5-c]pyrimidin-5-yl)ureido)phenyl)-2-oxo-7,10,13-trioxa-3-azahexadecan-16-yl)carbamate] | >30.5 | >121.3 | 3.9 |
| Cn1cc2c(nc(NC(=O)Nc3ccc(CC(=O)NCCCN)cc3)n3nc(-c4ccco4)nc23)n1 [Compound 9, N-(3-aminopropyl)-2-(4-(3-(2-(furan-2-yl)-8-methyl-8H-pyrazolo[4,3-e][1,2,4]triazolo[1,5-c]pyrimidin-5-yl)ureido)phenyl) acetamide trifluoroacetate salt] | >57 | >1240 | 21.7 |
| C#CCCCC(=O)Nc1nc2nn(C)cc2c2nc(-c3ccco3)nn12 [Compound 20, N-(2-(furan-2-yl)-8-methyl-8H-pyrazolo[4,3-e][1,2,4]triazolo[1,5-c]pyrimidin-5-yl)hex-5-ynamide] | – | – | 48.4 |

Next, values leading:

| hA1/hA2A [1] | hA1/hA3 [2] | hA2A/hA3 [2] | Compound |
| --- | --- | --- | --- |
| >66 | >3636 | 54.5 | Cn1cc2c(nc(NC(=O)Nc3ccc(CC(=O)NCCCNC(=O)OC(C)(C)C)cc3)n3nc(-c4ccco4)nc23)n1 [Compound 4, tert-Butyl (3-(2-(4-(3-(2-(furan-2-yl)-8-methyl-8H-pyrazolo [4,3-e][1,2,4]triazolo[1,5-c]pyrimidin-5-yl)ureido)phenyl)acetamido)propyl)carbamate] |
| >33 | >2890 | 88 | Cn1cc2c(nc(NC(=O)Nc3ccc(CC(=O)NCCCCNC(=O)OC(C)(C)C)cc3)n3nc(-c4ccco4)nc23)n1 [Compound 5, tert-Butyl (4-(2-(4-(3-(2-(furan-2-yl)-8-methyl-8H-pyrazolo [4,3-e][1,2,4]triazolo[1,5-c]pyrimidin-5-yl)ureido)phenyl)acetamido)butyl)carbamate] |
| >58 | >1666 | 28.6 | Cn1cc2c(nc(NC(=O)Nc3ccc(CC(=O)NCCCCN)cc3)n3nc(-c4ccco4)nc23)n1 [Compound 10, N-(4-aminobutyl)-2-(4-(3-(2-(furan-2-yl)-8-methyl-8H-pyrazolo[4,3-e][1,2,4]triazolo[1,5-c]pyrimidin-5-yl)ureido)phenyl) acetamide trifluoroacetate salt] |
